Common to all, as to assay type: functional, cell-based
Assay [1] in a line: (§1) Inhibition of cholesterol biosynthesis in human chang liver cells assessed as conversion of lanosterol into cholesterol. The method, boiled down:
(§2)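 Chang liver cells (ATCC CCL 13) seeded at 5×10^4 per 15-mm dish in MEM + 10% FBS; on day 2 washed, held 4 h in serum-free Hepatozyme-SFM, pretreated 2 h with compound, then labeled acetate (2.5 μCi/well) for 2 h. Cells lysed in 0.1 N NaOH, saponified (6% KOH/MeOH), nonsaponifiable lipids extracted in n-hexane, separated by TLC (C6H6-Me2CO 19:1), radioactive spots quantified by phosphor imaging.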

Assay [2] has as its system chang liver. Described as §1. The method, boiled down: as §2
For assay [3], the system named is chang liver. Kind of assay: Inhibition of cholesterol biosynthesis in human chang liver cells assessed as suppression of lanosterol. The method, boiled down:
as §2

For assay [4], the system named is chang liver. Kind of assay: Inhibition of cholesterol biosynthesis in human chang liver cells assessed as suppression of cholesterol level. The method, boiled down: as §2

We go through eight compounds from ChEMBL document CHEMBL1144142, “Lyso-PAF analogues and lysophosphatidylcholines from the marine sponge Spirastrella abata as inhibitors of cholesterol biosynthesis” (J Nat Prod, 1999).

Molecules are shown by their SMILES. Values after ≈ are worked out from the molar mass of the structure shown. Active and inactive are the calls of the source. No cut-off for these calls is given here.

On to `CCCCCCCCCCCCC/C=C\CCCOC[C@@H](O)COP(=O)([O-])OCC[N+](C)(C)C`, for which the IC50 (commonly the concentration needed to halve the response being measured) in assay [1] came to 121 µg/mL (≈ 238 µM). The Activity entry in assay [2] was “Dose-dependent effect”.
In the same order, the values of `CCCCCC/C=C\CCCCCCCCCCOC[C@@H](O)COP(=O)([O-])OCC[N+](C)(C)C` are 125 µg/mL (≈ 246 µM) and “Dose-dependent effect”.
In the same order, the values of `CCCCCC/C=C\CCCCCCCCCCCC(=O)OC[C@@H](O)COP(=O)([O-])OCC[N+](C)(C)C` are 21 µg/mL (≈ 38.2 µM) and “Dose-dependent effect”.
In the same order, the values of `CCCCCCCCCCCCCCCCOC[C@@H](O)COP(=O)([O-])OCC[N+](C)(C)C` are 422 µg/mL (≈ 876 µM) and “Dose-dependent effect”.
`CCCCCCC1CC1CCCCCCCCCC(=O)OC[C@@H](O)COP(=O)([O-])OCC[N+](C)(C)C` (some centres not stated): in assay [1], the IC50 stood at 60 µg/mL (≈ 112 µM). Moreover, the Activity result in assay [2] was “Dose-dependent effect”. Moreover, the result in assay [3] was inactive.
On to `CC(C)CCCCCCCCCCCCCCOC[C@@H](O)COP(=O)([O-])OCC[N+](C)(C)C`, for which the IC50 in assay [1] was found to be 320 µg/mL (≈ 646 µM). For the same compound, in assay [2], the Activity result was “Dose-dependent effect”.
On to `CC[C@H](C)C(=O)O[C@H]1CCC=C2C=C[C@H](C)[C@H](CC[C@@H]3C[C@@H](O)CC(=O)O3)[C@H]21`, for which the result in assay [3] and in assay [4] was Active.
As to `CCCCCCCCCCCCCC/C=C\CCOC[C@@H](O)COP(=O)([O-])OCC[N+](C)(C)C`, the IC50 in assay [1] worked out at 174 µg/mL (≈ 343 µM). Also, in assay [2], the Activity result is “Dose-dependent effect”.
